Data from ChEMBL document CHEMBL1138569, “A facile synthesis of novel biologically active 4-hydroxy-N'-(benzylidene)-2H-benzo[e][1,2]thiazine-3-carbohydrazide 1,1-dioxides” (2009).
The source made the active and inactive calls. The rule behind the calls is not given here.

Columns and labels:
Escherichia coli [1] = assay: Antibacterial activity against Escherichia coli at 1 mg/ml by agar well diffusion method; assay type: functional, organism-based
Method in brief: (§1)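 Agar well diffusion; compounds loaded into 6 mm wells at 1 mg per ml DMSO, with a DMSO-only (0) control. Read-out: inhibition zone diameter (mm).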

Pseudomonas aeruginosa [2] = assay: Antibacterial activity against Pseudomonas aeruginosa at 1 mg/ml by agar well diffusion method; assay type: functional, organism-based; method in brief: as §1
[3] = tested on: Radical scavenging activity; assay: Antioxidant activity assessed as DPPH radical scavenging activity after 30 mins; assay type: functional; design: concentration or dose not given beside the values
Method in brief: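 Test sample (0.5 mM stock in DMSO, 5 µL) mixed with 95 µL DPPH in ethanol and incubated at 37 °C for 30 min. Absorbance read at 515 nm. Percent radical scavenging calculated against a DMSO-containing control; 3-tert-butyl-4-hydroxyanisole used as reference.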

[4] = tested on: Salmonella enterica subsp. enterica serovar Typhi str. CT18; assay: Antibacterial activity against Salmonella typhi at 1 mg/ml by agar well diffusion method; assay type: functional; conditions: for zone of inhibition at 1000 µg/mL: read-out: IZ
Method in brief: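 Agar well diffusion against Salmonella typhi. Samples were dissolved in DMSO at 1 mg per ml and applied to 6 mm diameter wells. A solvent-only well served as control. Activity was read as inhibition zone diameter in mm.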

Staphylococcus aureus [5] = assay: Antibacterial activity against Staphylococcus aureus at 1 mg/ml by agar well diffusion method; assay type: functional; conditions: for zone of inhibition at 1000 µg/mL: read-out: IZ; method in brief: as §1
Bacillus subtilis [6] = assay: Antibacterial activity against Bacillus subtilis at 1 mg/ml by agar well diffusion method; assay type: functional, organism-based; method in brief: as §1
Shigella flexneri [7] = assay: Antibacterial activity against Shigella flexneri at 1 mg/ml by agar well diffusion method; assay type: functional; conditions: for zone of inhibition at 1000 µg/mL: read-out: IZ; method in brief: as §1
Bacillus subtilis [8] = assay: Antibacterial activity against Bacillus subtilis at 10 ug/disk by agar well diffusion method; assay type: functional; conditions: read-out: IZ
Method in brief: (§2)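 Agar well diffusion with imipenem as the standard at 10 µg per disc, run alongside 6 mm wells and a DMSO-only control. Read-out: inhibition zone diameter (mm).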

[9] = tested on: Salmonella enterica subsp. enterica serovar Typhi str. CT18; assay: Antibacterial activity against Salmonella typhi at 10 ug/disk by agar well diffusion method; assay type: functional; conditions: read-out: IZ
Method in brief: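 Agar well diffusion against Salmonella typhi, using the reference antibiotic imipenem applied at 10 µg per disc alongside 6 mm sample wells. Activity was read as inhibition zone diameter in mm.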

Shigella flexneri [10] = assay: Antibacterial activity against Shigella flexneri at 10 ug/disk by agar well diffusion method; assay type: functional; conditions: read-out: IZ; method in brief: as §2
Escherichia coli [11] = assay: Antibacterial activity against Escherichia coli at 10 ug/disk by agar well diffusion method; assay type: functional; conditions: read-out: IZ; method in brief: as §2
Pseudomonas aeruginosa [12] = assay: Antibacterial activity against Pseudomonas aeruginosa at 10 ug/disk by agar well diffusion method; assay type: functional; conditions: read-out: IZ; method in brief: as §2
Staphylococcus aureus [13] = assay: Antibacterial activity against Staphylococcus aureus at 10 ug/disk by agar well diffusion method; assay type: functional; conditions: read-out: IZ; method in brief: as §2

Row | Compound | inhibition zone (IZ) (Escherichia coli [1]) | inhibition zone (IZ) (Pseudomonas aeruginosa [2]) | Activity [3] | inhibition zone (IZ) [4] | inhibition zone (IZ) (Staphylococcus aureus [5]) | inhibition zone (IZ) (Bacillus subtilis [6]) | inhibition zone (IZ) (Shigella flexneri [7]) | zone of inhibition at 1000 µg/mL (Staphylococcus aureus [5]) | zone of inhibition at 1000 µg/mL (Shigella flexneri [7]) | zone of inhibition at 1000 µg/mL [4] | zone of inhibition at 10 µg/disc (Bacillus subtilis [8]) | zone of inhibition at 10 µg/disc [9] | zone of inhibition at 10 µg/disc (Shigella flexneri [10]) | zone of inhibition at 10 µg/disc (Escherichia coli [11]) | zone of inhibition at 10 µg/disc (Pseudomonas aeruginosa [12]) | zone of inhibition at 10 µg/disc (Staphylococcus aureus [13])
1 | O=C(N/N=C/c1cccc(Cl)c1)C1=C(O)c2ccccc2S(=O)(=O)N1 | inactive | inactive | 23.8% | inactive | inactive | inactive | inactive |  |  |  |  |  |  |  |  | 
2 | O=C(N/N=C/c1ccccc1)C1=C(O)c2ccccc2S(=O)(=O)N1 | inactive | inactive | 37.6% | inactive | inactive | inactive | inactive |  |  |  |  |  |  |  |  | 
3 | COc1ccc(/C=N/NC(=O)C2=C(O)c3ccccc3S(=O)(=O)N2)c(OC)c1 | inactive | inactive | 68.2% | inactive | inactive | inactive | inactive |  |  |  |  |  |  |  |  | 
4 | COc1ccc(O)c(C(C)(C)C)c1.COc1ccc(O)cc1C(C)(C)C | inactive | inactive | 92.6% | inactive | inactive | inactive | inactive |  |  |  |  |  |  |  |  | 
5 | O=C(N/N=C/c1ccccc1Cl)C1=C(O)c2ccccc2S(=O)(=O)N1 | inactive | inactive | 57.4% | inactive | inactive | inactive | inactive |  |  |  |  |  |  |  |  | 
6 | COc1ccc(/C=N/NC(=O)C2=C(O)c3ccccc3S(=O)(=O)N2)cc1O | inactive | inactive | 42.9% | inactive |  | inactive |  | 10 mm | 10 mm |  |  |  |  |  |  | 
7 | COc1ccc(/C=N/NC(=O)C2=C(O)c3ccccc3S(=O)(=O)N2)cc1 | inactive | inactive | 43.7% | inactive |  | inactive | inactive | 12 mm |  |  |  |  |  |  |  | 
8 | COc1ccc(/C=N/NC(=O)C2=C(O)c3ccccc3S(=O)(=O)N2)cc1OC | inactive | inactive | 38% |  | inactive | inactive |  |  | 20 mm | 11 mm |  |  |  |  |  | 
9 | O=C(N/N=C/c1ccc(Cl)cc1)C1=C(O)c2ccccc2S(=O)(=O)N1 | inactive | inactive | 21.2% | inactive | inactive | inactive | inactive |  |  |  |  |  |  |  |  | 
10 | O=C(N/N=C/c1ccc([N+](=O)[O-])cc1)C1=C(O)c2ccccc2S(=O)(=O)N1 | inactive | inactive | 30.9% |  | inactive | inactive | inactive |  |  | 26 mm |  |  |  |  |  | 
11 | C[C@@H](O)[C@H]1C(=O)N2C(C(=O)O)=C(SCCNC=N)C[C@H]12 [IMIPENEM ANHYDROUS] |  |  |  |  |  |  |  |  |  |  | 36 mm | 30 mm | 37 mm | 30 mm | 32 mm | 26 mm
12 | COc1ccc(/C=N/NC(=O)C2=C(O)c3ccccc3S(=O)(=O)N2)c(OC)c1OC | inactive | inactive | 43.6% | inactive |  | inactive |  | 21 mm | 22 mm |  |  |  |  |  |  | 
13 | O=C(N/N=C/c1ccc(O)cc1O)C1=C(O)c2ccccc2S(=O)(=O)N1 | inactive | inactive | 65% |  | inactive | inactive | inactive |  |  | 28 mm |  |  |  |  |  | 
14 | O=C(N/N=C/c1ccccc1[N+](=O)[O-])C1=C(O)c2ccccc2S(=O)(=O)N1 | inactive | inactive | 37.3% |  |  | inactive | inactive | 10 mm |  | 11 mm |  |  |  |  |  | 
15 | O=C(N/N=C/c1ccccc1O)C1=C(O)c2ccccc2S(=O)(=O)N1 | inactive | inactive | 40.7% | inactive | inactive | inactive | inactive |  |  |  |  |  |  |  |  | 
16 | COc1cc(/C=N/NC(=O)C2=C(O)c3ccccc3S(=O)(=O)N2)ccc1O | inactive | inactive | 35% | inactive |  | inactive | inactive | 15 mm |  |  |  |  |  |  |  | 
17 | O=C(N/N=C/c1ccc(Cl)cc1Cl)C1=C(O)c2ccccc2S(=O)(=O)N1 | inactive | inactive | 43.8% | inactive | inactive | inactive |  |  | 10 mm |  |  |  |  |  |  | 
